For one experiment, the target named is T1, Carbonic anhydrase (Candida albicans (strain SC5314 / ATCC MYA-2876) (Yeast), UniProt Q5AJ71).
T1 sequence (Q5AJ71 whole entry): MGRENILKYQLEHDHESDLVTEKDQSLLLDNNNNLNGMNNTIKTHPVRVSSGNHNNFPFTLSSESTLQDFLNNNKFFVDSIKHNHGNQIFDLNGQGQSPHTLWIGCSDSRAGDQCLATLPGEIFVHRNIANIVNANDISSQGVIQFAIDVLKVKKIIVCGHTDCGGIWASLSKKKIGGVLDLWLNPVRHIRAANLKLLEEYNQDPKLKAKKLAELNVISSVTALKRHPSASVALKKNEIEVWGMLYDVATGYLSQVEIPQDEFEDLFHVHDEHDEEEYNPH
In words: Inhibition of Candida albicans Nce103. A digest of the protocol:
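Recombinant purified C. albicans Nce103. Stopped-flow CO2 hydration assay with phenol red indicator (0.2 mM) read at 557 nm. Tris buffer pH 8.3 with 20 mM Na2SO4 or NaClO4 for ionic strength. CO2 1.7–17 mM. Initial rates over 10–100 s, uncatalyzed rate subtracted. Enzyme and inhibitor preincubated 15 min at room temperature. Ki by non-linear least squares from three assays.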

Experiment [1] is described as follows: Inhibition of Cryptococcus neoformans Can2. A digest of the protocol: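 Recombinant purified Can2. Stopped-flow CO2 hydration assay read with 0.2 mM phenol red at 557 nm, in TRIS pH 8.3 with 20 mM NaClO4 or Na2SO4 for ionic strength. Initial rates followed over 10–100 s, CO2 1.7–17 mM, uncatalyzed rate subtracted. Enzyme and inhibitor preincubated 15 min at room temperature. Ki from non-linear least squares, mean of at least three determinations.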

The target of another experiment is Carbonic anhydrase 2 (Homo sapiens, UniProt P00918). The experiment can be described thus: Inhibition of human carbonic anhydrase2.

As a reminder, the Ki is a measure of affinity in units of concentration, obtained from inhibition or displacement. A higher Ki goes with weaker binding. As for `O=C(O)c1c(F)c(F)cc(F)c1F`, the values for the Ki (at Carbonic anhydrase; in experiment [1]) were 61.6 µM and 49.1 µM, respectively.

As for `O=C([O-])C[C@H](O)C(=O)[O-].[Na+].[Na+]`, the Ki on Carbonic anhydrase amounted to 87.7 µM; on Carbonic anhydrase 2, 1870 µM; in experiment [1], 899 µM.

As for `C[C@H](O)C(=O)[O-].[Na+]`, the Ki on Carbonic anhydrase is 46.8 µM; at Carbonic anhydrase 2, 3220 µM; in experiment [1] it was 953 µM.

With `O=C([O-])CC(=O)[O-].[Na+].[Na+]` [DISODIUM MALONATE], the Ki at Carbonic anhydrase is 26.3 µM; in experiment [1], 793 µM.

For `CC(=O)C(=O)O` [PYRUVATE SODIUM], the Ki on Carbonic anhydrase worked out at 106 µM; in experiment [1] it was 787 µM.

As to `CC(=O)[O-].[Na+]` [SODIUM ACETATE], the Ki on Carbonic anhydrase was 36 µM; in experiment [1], 7.3 µM.

For `O=C([O-])c1ccccc1.[Na+]` [SODIUM BENZOATE], the Ki on Carbonic anhydrase stood at 24.4 µM; in experiment [1] it was 1270 µM.

For `CCCC(=O)[O-].[Na+]` [SODIUM BUTYRATE], the Ki at Carbonic anhydrase was 26.9 µM; at Carbonic anhydrase 2, 1030 µM; in experiment [1] it was 225 µM.

`O=C([O-])CC(O)(CC(=O)[O-])C(=O)[O-].[Na+].[Na+].[Na+]` [SODIUM CITRATE]: the Ki at Carbonic anhydrase was 39.1 µM; in experiment [1] it was 88.6 µM.

As to `O=C[O-].[Na+]` [SODIUM FORMATE], the Ki on Carbonic anhydrase was 35.1 µM; in experiment [1] it was 53.5 µM.

As for `O=C([O-])/C=C\C(=O)[O-].[Na+].[Na+]` [SODIUM MALEATE], the Ki at Carbonic anhydrase came out at 8.6 µM; at Carbonic anhydrase 2 it was 989 µM; in experiment [1], 8.7 µM.

In the case of `O=C([O-])C(=O)[O-].[Na+].[Na+]` [SODIUM OXALATE], the Ki came out at 37.7 µM on Carbonic anhydrase and 67.7 µM in experiment [1].

As to `CCC(=O)[O-].[Na+]` [SODIUM PROPIONATE], the Ki at Carbonic anhydrase was 51.5 µM; at Carbonic anhydrase 2, 960 µM; in experiment [1], 404 µM.

For `CCCCC(=O)[O-].[Na+]` [SODIUM VALERATE], the Ki on Carbonic anhydrase worked out at 94 µM; at Carbonic anhydrase 2, 257 µM; in experiment [1], 42.8 µM.

These data come from ChEMBL document CHEMBL1153396, “Carbonic anhydrase inhibitors. Inhibition of the beta-class enzymes from the fungal pathogens Candida albicans and Cryptococcus neoformans with aliphatic and aromatic carboxylates” (Bioorg Med Chem, 2009).
